CHO-K1 Ca ag = counter-screen for M1 agonists: effect in parental CHO-K1 cells; Fluo-8 calcium fluorescence; scaled to maximal ATP response, vehicle zero; activation, % at 3 µM; 0.48% of 360,000 active; in the data active means activation above about 15%;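 further: untransfected CHO-K1 host cells lacking M1 receptor as counterscreen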
CHO-K1 Ca antag = M1 antagonist counterscreen hit in parental CHO-K1 cells; inhibition, % at 3 µM; 0.6% of 360,000 active; ATP-induced calcium, Fluo-8 fluorescence; AID 602250;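 active means inhibition above a per-plate cutoff, the plate's mean sample inhibition plus 3 SD, cut at about 24% in these data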;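 further: 0% = DMSO plus EC80 ATP and 100% = DMSO alone without ATP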
CHO-K1 Ca PAM = M1 PAM counterscreen hit in parental CHO-K1 cells | ATP EC20, Fluo-8 calcium fluorescence; 0% at ATP EC20, 100% at ATP max | activation, % at 3 µM | 0.02% of 360,000 active | AID 602247;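 active means activation above the run cutoff, the mean activation of all test compounds plus 3 SD, cut at about 40% in these data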;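 further: peak over basal fluorescence ratio in a 140 s read after ATP addition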
OX1R antag-1 = blocks the human orexin 1 receptor | inhibition, % at 6.6 µM | O43613 | 1.8% of 330,000 active | OX1R-expressing cells, FRET antagonist read-out; in the data active means inhibition mostly above about 38%, no sharp cut-off; inactive means mostly below about 40%;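 further: 0% = agonist challenge alone and 100% = reference antagonist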
Target sequence (O43613 whole entry, looked up): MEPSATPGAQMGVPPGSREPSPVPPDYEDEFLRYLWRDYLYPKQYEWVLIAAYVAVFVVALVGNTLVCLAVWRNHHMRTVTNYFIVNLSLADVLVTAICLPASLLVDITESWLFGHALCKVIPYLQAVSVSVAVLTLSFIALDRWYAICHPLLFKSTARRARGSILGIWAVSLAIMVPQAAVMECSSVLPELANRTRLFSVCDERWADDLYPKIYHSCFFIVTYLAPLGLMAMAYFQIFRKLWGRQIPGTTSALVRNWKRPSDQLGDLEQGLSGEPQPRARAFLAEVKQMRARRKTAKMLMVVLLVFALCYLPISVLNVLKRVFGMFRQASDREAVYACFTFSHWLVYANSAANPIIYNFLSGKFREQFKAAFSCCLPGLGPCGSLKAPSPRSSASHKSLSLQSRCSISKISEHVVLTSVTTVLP
OX1R antag-2 = blocks the human orexin 1 receptor; O43613; 0.43% of 330,000 active; CHO/OX1R cells, Fluo-8 calcium fluorescence, orexin A; inhibition, % at 5 µM;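 active means inhibition above its plate's threshold, mean inhibition of all tested compounds on the plate plus 3 SD, cut at about 37% in these data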;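 further: 0% = orexin A challenge wells and 100% = SB-334867-A antagonist wells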
CHO parental Ca = signal in parental CHO cells, OX1R antagonist counter-screen; parental CHO-K1, ATP-induced calcium, Fluo-8 fluorescence; 0.63% of 330,000 active; AID 463079; inhibition, % at 5.6 µM;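 active means inhibition above that plate's mean sample inhibition plus 3 SD, cut at about 26% in these data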;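 further: 0% = ATP-challenged DMSO wells and 100% = DMSO wells without ATP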
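Material – parental CHO cells · Reagent – ATP stimulus · Compound – single nominal dose of 5.6 µM per compound · Detection – Fluo-8 fluorescence · Read-out basis – percent inhibition of calcium signal · Controls – ATP-challenged DMSO wells low, unchallenged DMSO wells high · Repeats – no replicates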
The depositor's hits bear a star; x = no result shown. Hits are enriched below; roughly 2.9% of the tested compounds scored in any of these assays.

SMILES	CHO-K1 Ca ag	CHO-K1 Ca antag	CHO-K1 Ca PAM	OX1R antag-1	OX1R antag-2	CHO parental Ca
CCN(CC)S(=O)(=O)c1cccc(C(=O)N/N=C/c2ccc(OC)c(O)c2)c1	1	27*	-14	17	-17	-6
COc1ccc(/C=N/NC(=O)c2nn(-c3ccc(C)c(C)c3)c(=O)c3ccccc23)cc1	0	-9	12	17	-19	-14
Cc1ccc(S(=O)(=O)N2CCN(CC(=O)Nc3ccc(N4CCOCC4)cc3)CC2)cc1C	1	0	-11	4	-6	-12
COCCN1CCn2c(nc3cc([N+](=O)[O-])ccc32)C1	0	-7	12	40*	-2	-13
CCC(C)NC(=O)C1c2ccccc2C(=O)N1Cc1ccc(F)cc1 (stereo not drawn)	1	-9	-19	0	-20	-9
CCNC(=O)C1(C)CCN(C(=O)c2ccc(OC(F)F)cc2)C1 (stereo not drawn)	0	2	1	x	x	x
Cc1cc2n(n1)C(c1sccc1C)Nc1ccccc1-2 (stereo not drawn)	0	17	-7	7	-3	-14
Cc1ccc(CNC(=S)Nc2cc(C(=O)O)ccc2C)cc1	0	31*	-19	3	-21	-10
O=C1c2ccccc2-c2onc3ccc(NCc4ccco4)c1c23	19*	45*	-10	82*	62*	37
CC1CCN(C(=O)CNC(=O)c2ccc(Cl)cc2Cl)CC1	0	31*	-6	3	-28	-19
O=C(c1cc2cc([N+](=O)[O-])ccc2s1)N1CCCCC1	3	-16	19	20	-16	-14
CCCCNC(=O)c1cc2c(=O)n3cccc(C)c3nc2n(Cc2ccncc2)c1=N	-2	11	-7	41*	-22	-16
CCOc1ccccc1N(CC(=O)NCCSc1ccccn1)S(=O)(=O)c1ccc(C)cc1	2	-8	17	42*	-13	-32
COc1ccccc1C(=O)NC(=S)Nc1ccc(N2CCN(C(=O)c3ccco3)CC2)cc1	1	9	1	19	-4	-20
CC1(c2ccccc2)NC(=O)N(CC(=O)Nc2ccccc2N2CCCC2)C1=O (stereo not drawn)	3	13	-30	4	-4	-3
O=C(c1ccccc1)C(CN1CCCCC1)c1ccccc1 (stereo not drawn)	0	0	9	x	x	x
Cc1ccc(OCC(=O)N/N=C2/SCC(=O)N2Cc2ccccc2)cc1	0	25*	-15	24	-23	-9
Cc1ccc(S(=O)(=O)N2CCCOC2CNC(=O)C(=O)NCCc2ccco2)cc1 (stereo not drawn)	1	-4	3	x	x	x
C[C@@H]1COc2cc(N3CCC[C@H]3CO)ccc2S(=O)(=O)N1	1	-25	10	x	x	x
Cc1ccc(C(=O)CSc2cnc3ccccc3n2)cc1C	5	-2	9	66*	-8	-10
Oc1cc(NCCc2cccnc2)cc2cccnc12	0	-7	4	66*	-26	-14
CCc1ccc(S(=O)(=O)/N=C2\C=CC(=O)c3ccccc32)cc1	x	x	x	18	-15	-8
O=C(COc1ccccc1/C=C1\SC(=O)NC1=O)Nc1ccc(F)cc1	5	6	4	77*	-22	-4
CC(C)=CCC12Oc3cc(O)ccc3C1(O)Oc1cc3c(c(O)c1C2=O)C=CC(C)(C)O3 (stereo not drawn)	x	x	x	10	-13	44*
Cc1ccc(Nc2ncnc3c2oc2ccccc23)cc1	0	-4	-5	54	-15	-6
Nc1cc(=O)[nH]c(SCCSc2cc(Cl)ccc2Cl)n1	2	-9	-1	-3	-17	-12
Cc1cccc(NC(=O)C2CCCN(S(=O)(=O)c3cccc4cccnc34)C2)c1 (stereo not drawn)	4	-2	8	54*	6	-16
Cc1ccc(OCCNC(=O)CNC(=O)c2ccc(Cl)c([N+](=O)[O-])c2)cc1	1	-25	11	20	-22	-11

From PubChem
